# Sampled rows, rich in hits. Any-hit rate of the full collection: about 1.8%.
# M5 ag: agonists of human muscarinic M5 receptor (CHRM5); P08912; CHO-K1 hM5 cells, Fluo-8 calcium fluorescence; 0% DMSO wells, 100% maximal acetylcholine response; activation, % at 3 µM; 360,000 compounds, 0.19% hits;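 active means activation above the run's mean over test compounds plus 3 SD, cut at about 23% in these data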;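 further: signal is peak over basal fluorescence ratio across the kinetic read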
# Target sequence (P08912 whole entry, looked up): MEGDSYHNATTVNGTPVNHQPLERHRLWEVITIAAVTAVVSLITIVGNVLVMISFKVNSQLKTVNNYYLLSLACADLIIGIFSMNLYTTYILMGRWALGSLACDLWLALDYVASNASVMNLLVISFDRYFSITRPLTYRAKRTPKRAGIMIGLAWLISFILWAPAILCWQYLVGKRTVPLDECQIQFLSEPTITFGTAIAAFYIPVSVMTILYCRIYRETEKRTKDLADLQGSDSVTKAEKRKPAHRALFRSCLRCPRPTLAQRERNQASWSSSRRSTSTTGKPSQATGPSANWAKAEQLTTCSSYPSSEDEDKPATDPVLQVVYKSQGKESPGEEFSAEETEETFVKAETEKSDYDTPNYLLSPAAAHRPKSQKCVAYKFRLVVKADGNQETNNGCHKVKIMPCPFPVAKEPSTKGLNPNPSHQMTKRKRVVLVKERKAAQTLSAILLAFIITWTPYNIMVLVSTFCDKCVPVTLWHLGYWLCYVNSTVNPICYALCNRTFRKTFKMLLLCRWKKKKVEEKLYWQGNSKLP
# CHRM4 agonist: CHRM4 agonism in calcium assay; P08173; CHO-K1 hM4/Gqi5, Fluo-8 calcium fluorescence; vehicle 0%, full acetylcholine response 100%; activation, % at 3 µM; 360,000 compounds, 0.14% hits; AID 624127;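 active means activation above the run mean over all test wells plus 3 SD, cut at about 32% in these data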;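 further: peak over basal fluorescence ratio per well then scaled between controls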
# CHRM5 antagonist: blocks acetylcholine activation of human M5 receptor; AID 624040; inhibition, % at 3 µM; CHO-hM5 cells, Fluo-8 calcium fluorescence, ACh EC80; P08912; 360,000 compounds, 0.59% hits;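 active means inhibition above a per-plate cutoff, the mean of that plate's test compounds plus 3 SD, cut at about 27% in these data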
# CHRM5 PAM: positive allosteric modulators of human muscarinic M5 receptor; CHO-K1 hM5, Fluo-8 calcium, ACh EC20 PAM; 0% = ACh EC20, 100% = ACh EC100; AID 624038; activation, % at 3 µM; 360,000 compounds, 0.3% hits;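 active means activation above the run cutoff, the mean activation of all test compounds plus 3 SD, cut at about 18% in these data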
#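 Assay system: CHO-K1 hM5 cells. Also added: acetylcholine at EC20 concentration, added after compound. Dosing: 3 µM, single dose. Times: compound preincubation 140 s before EC20 acetylcholine addition. Signal: Fluo-8 calcium fluorescence. Measure: % activation relative to EC20 and EC100 ACh responses. Repeats: singlicate, one well per test compound.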
# M4 PAM: potentiates acetylcholine response at human M4 receptor. P08173. CHO-K1 hM4/Gqi5, Fluo-8 calcium fluorescence, ACh EC20; 0% = ACh EC20, 100% = maximal ACh. activation, % at 3 µM. 360,000 compounds, 0.4% hits;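 active means activation above its plate's cutoff, the mean activation of sample wells plus 3 SD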
# CHRM4 antagonist: blocks acetylcholine activation of human M4 receptor | P08173 | CHO-hM4 cells, ACh EC80, Fluo-8 calcium fluorescence | inhibition, % at 3 µM | 360,000 compounds, 0.73% hits;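 active means inhibition above its plate's cutoff, the mean inhibition of sample wells plus 3 SD, cut at about 27% in these data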
# Hits are given with their value; - = inactive.
SMILES,M5 ag,CHRM4 agonist,CHRM5 antagonist,CHRM5 PAM,M4 PAM,CHRM4 antagonist
FC(F)(F)Oc1ccccc1C(c1nnnn1C1CCCC1)N1CCN(C/C=C/c2ccccc2)CC1 (stereo unspecified),-,-,64,-,-,-
O=c1cccc(-c2ccccc2)[nH]1,-,-,-,30,-,-
O=C(CSc1nnc(Cc2ccccc2)o1)N1CCc2ccccc21,-,-,-,-,-,-
CN1C(=O)c2ccc(C(=O)Nc3ccccc3O)cc2C1=O,-,-,-,-,-,-
Cc1ccc(-c2csc(N3CCC(NS(=O)(=O)c4ccc5c(c4)OCCO5)CC3)n2)cc1,-,-,28.1,-,-,-
COc1ccc(OC)c(CCNC(=O)CCC(=O)N2CCOc3ccc(C)cc32)c1,-,-,-,-,-,-
COc1ccc(CCNC(=O)CCN2C(=O)[C@@H]3Cc4ccccc4CN3C2=O)cc1,-,-,-,-,-,-
NCC1CCC(C(=O)Oc2ccc(CCC(=O)O)cc2)CC1 (stereo unspecified),24,-,-,-,-,-
Cc1cccc(C)c1NC(=O)CCCN1C(=O)C(c2ccccc2)Oc2cccnc21 (stereo unspecified),-,-,-,-,-,-
CC[n+]1ccccc1/C=C1\Sc2ccc(C)cc2N1C,-,-,-,-,-,-
CN(C)CCCN1c2ccccc2Sc2ccc3ccccc3c21,-,-,55,-,-,27
CCOc1ccccc1C(=O)N(C)Cc1cc2cc(OC)ccc2[nH]c1=O,-,-,-,-,-,-
COc1ccc(C2=Nn3c(nnc3-c3ccccc3Cl)SC2)cc1OCC1CC1,-,-,-,-,-,-
CC(=O)/C(C[N+]1(C)CCCCC1)=N\O,-,-,43,-,-,34
O=C(Nc1ccc(S(=O)(=O)NCc2ccco2)cc1)c1ccc(F)cc1,-,-,-,-,-,-
Cc1c(CC(=O)NCCCCCC(=O)O)c(=O)oc2c(C)c3oc4c(c3cc12)CCCC4,-,-,-,-,14,-
C/C=C(\C)C(=O)OC1[C@H](OC(C)=O)C2(CO)C(CC1(C)C)C1=CCC3C4(C)CCC(O[C@@H]5O[C@H](C(=O)O)[C@@H](O[C@@H]6O[C@H](CO)[C@@H](O)[C@H](O)[C@H]6O)[C@H](O)[C@H]5O[C@H]5O[C@H](CO)[C@@H](O)[C@H](O)[C@H]5O)[C@](C)(CO)C4CCC3(C)[C@]1(C)C[C@H]2O (stereo partly specified),92,133,82,-,-,91
Cc1ccc2nc(Cl)c(/C=N/n3c(C)nnc3C)cc2c1,-,-,-,-,-,-
COc1ccc(Nc2nc(-c3cccs3)nc3ccccc23)cc1S(=O)(=O)N1CCOCC1,-,-,-,-,-,29
CCCS(=O)(=O)NC(=O)C1(C)CCCN(C(=O)C(C)(C)Oc2ccc(Cl)cc2)C1 (stereo unspecified),-,-,-,-,-,-
Cc1nnc(SCC(=O)c2cc(C)n(-c3ccc4c(c3)OCO4)c2C)s1,-,-,27.4,-,-,-
CCN(Cc1ccccc1)S(=O)(=O)CCNC(=O)c1ccccc1,-,-,-,-,-,-
COC(=O)c1ccc(Cl)cc1NC(=O)/C=C/c1ccc(C)o1,-,-,-,20.0,-,-
CN1C(=O)N(c2ccc(Cl)cc2)C(C)(O)CC1(C)C (stereo unspecified),-,-,-,24.7,-,-
Cc1c(N=Cc2c(O)n(C3CCCCC3)c(=O)[nH]c2=O)c(=O)n(-c2ccccc2)n1C,-,-,-,19.8,-,-
SMILES,M5 ag,CHRM4 agonist,CHRM5 antagonist,CHRM5 PAM,M4 PAM,CHRM4 antagonist
NC(=O)CN1CCOCCOCCN(CC(N)=O)CCOCCOCC1,-,-,-,-,-,100.5
CCCCCCOc1ccc(N2C(=O)CC(N3CCN(CCN=CC4C(=O)CC(C)(C)CC4=O)CC3)C2=O)cc1 (stereo unspecified),-,-,-,-,-,-
CCCCNC(=O)Cn1c(=O)c2c(ncn2CC)n(Cc2ccccc2)c1=O,-,-,-,-,-,-
O=c1oc2cc(O)ccc2cc1S(=O)(=O)c1ccccc1,-,-,-,-,-,-
CCCCCNCc1ccc(Cl)cc1,-,-,-,-,-,-
O=C1NC(c2ccccc2)CCO1 (stereo unspecified),-,-,-,-,30,-
CC(=O)NC(c1ccc(F)c(F)c1)c1nc(-c2ccncc2)cs1 (stereo unspecified),-,-,-,-,-,-
